Results from ChEMBL document CHEMBL3992522, “Antileishmanial Activity of Pyrazolopyridine Derivatives and Their Potential as an Adjunct Therapy with Miltefosine” (J Med Chem, 2017).
The source made the active and inactive calls. The rule behind the calls is not given here.

Legend:
Format in all cases: functional
Leishmania donovani [1] = experiment: Antileishmanial activity against Leishmania donovani MHOM/IN/80/DD8 promastigote forms harboring luciferase gene at 25 uM after 72 hrs by Steady-Glo reagent based luminescence assay relative to control; conditions: MHOM/IN/80/DD8, 72 h, read-out: GI
Outline: (§1)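 Exponential-phase Dd8-Luc promastigotes at 1×10^6/mL in M199 with 10% FBS, 24 °C, given 50 and 25 µM for 72 h. Vehicle 0.1% DMSO. Steady-Glo added 1:1, luminescence (RLU) read. IC50 from four-parameter Hill regression, derived only where inhibition exceeded 90%. Means of at least three independent experiments.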

Leishmania donovani [2] = experiment: Antileishmanial activity against Leishmania donovani MHOM/IN/80/DD8 amastigote forms harboring luciferase gene infected in mouse J774 cells at 25 uM after 72 hrs by Steady-Glo reagent based luminescence assay relative to control; conditions: for inhibition of growth at 25 µM: MHOM/IN/80/DD8, J774, 72 h, read-out: GI
Outline: (§2)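 Stationary-phase luciferase-expressing Dd8 promastigotes infected into J774 macrophages (4×10^4/mL seeded, 24 h, 37 °C, 5% CO2) at 1:8 macrophage:parasite for 24 h. Non-internalised parasites washed off. Compounds added at 50 and 25 µM in RPMI/10% FBS for 72 h. Lysis with Steady-Glo luciferin reagent plus PBS, luminescence read. Inhibition relative to untreated infected controls.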

Leishmania donovani [3] = experiment: Antileishmanial activity against Leishmania donovani MHOM/IN/80/DD8 promastigote forms harboring luciferase gene at 50 uM after 72 hrs by Steady-Glo reagent based luminescence assay relative to control; conditions: MHOM/IN/80/DD8, 72 h, read-out: GI; outline: as §1
Leishmania donovani [4] = experiment: Antileishmanial activity against Leishmania donovani MHOM/IN/80/DD8 amastigote forms harboring luciferase gene infected in mouse J774 cells at 50 uM after 72 hrs by Steady-Glo reagent based luminescence assay relative to control; conditions: for inhibition of growth at 50 µM: MHOM/IN/80/DD8, J774, 72 h, read-out: GI; outline: as §2

Row | SMILES | inhibition of growth at 25 µM (Leishmania donovani [1]) [%] | growth inhibition (GI) (Leishmania donovani [2]) | inhibition of growth at 50 µM (Leishmania donovani [3]) [%] | growth inhibition (GI) (Leishmania donovani [4]) | inhibition of growth at 25 µM (Leishmania donovani [2]) [%] | inhibition of growth at 50 µM (Leishmania donovani [4]) [%]
1 | COc1cc(-c2c3c(nc4c2c(-c2c[nH]c5ccccc25)nn4-c2ccc(Cl)cc2)-c2ccccc2C3=O)cc(OC)c1OC | 28.3 | inactive | 41.1 | inactive |  | 
2 | O=C1C2=C(Nc3c(c(-c4c[nH]c5ccccc45)nn3-c3ccc(Cl)cc3)C2c2ccc(Cl)cc2)c2ccccc21 (stereo not given) | 49.1 | inactive | 62.4 | inactive |  | 
3 | COc1cc(C2C3=C(CCC3=O)Nc3c2c(-c2c[nH]c4ccccc24)nn3-c2ccc(Cl)cc2)cc(OC)c1OC (stereo not given) | 78.4 |  | 81.2 |  | 45.2 | 59.6
4 | CC1(C)CC(=O)C2=C(C1)Nc1c(c(-c3c[nH]c4ccccc34)nn1-c1ccc(Cl)cc1)C2c1cccs1 (stereo not given) | 82.5 |  | 86.5 |  | 43.8 | 51.7
5 | CC1(C)CC(=O)c2c(nc3c(c(-c4c[nH]c5ccccc45)nn3-c3ccc(F)cc3)c2-c2ccc(Cl)cc2Cl)C1 | 44.6 | inactive | 48.4 | inactive |  | 
6 | CC1(C)CC(=O)C2=C(C1)Nc1c(c(-c3c[nH]c4ccccc34)nn1-c1ccc(Cl)cc1)C2c1ccc(Cl)cc1 (stereo not given) | 62.5 | inactive | 65.4 | inactive |  | 
7 | COc1ccc(OC)c(-c2c3c(nc4c2c(-c2c[nH]c5ccccc25)nn4-c2ccc(F)cc2)CC(C)(C)CC3=O)c1 | 84.1 |  | 90.3 |  | 22.4 | 27.9
8 | CC1(C)CC(=O)C2=C(C1)Nc1c(c(-c3c[nH]c4ccccc34)nn1-c1ccc(F)cc1)C2c1ccc(Cl)cc1 (stereo not given) | 54.3 | inactive | 65.3 | inactive |  | 
9 | COc1ccc(-c2c3c(nc4c2c(-c2c[nH]c5ccccc25)nn4-c2ccc(Cl)cc2)CC(C)(C)CC3=O)c(OC)c1OC | 40.2 | inactive | 54.3 | inactive |  | 
10 | COc1cc(-c2c3c(nc4c2c(-c2c[nH]c5ccccc25)nn4-c2ccc(Cl)cc2)CCC3=O)cc(OC)c1OC | 66.8 | inactive | 72.3 | inactive |  | 
11 | COc1ccc(OC)c(-c2c3c(nc4c2c(-c2c[nH]c5ccccc25)nn4-c2ccc(Cl)cc2)-c2ccccc2C3=O)c1 | 44.6 | inactive | 53.6 | inactive |  | 
12 | COc1ccc(OC)c(-c2c3c(nc4c2c(-c2c[nH]c5ccccc25)nn4-c2ccc(Cl)cc2)CC(C)(C)CC3=O)c1 | 50.7 | inactive | 69.6 | inactive |  | 
13 | O=C1C2=C(Nc3c(c(-c4c[nH]c5ccccc45)nn3-c3ccc(Cl)cc3)C2c2cccs2)c2ccccc21 (stereo not given) | 65.3 | inactive | 69.2 | inactive |  | 
14 | COc1ccc(C2C3=C(CC(C)(C)CC3=O)Nc3c2c(-c2c[nH]c4ccccc24)nn3-c2ccc(Cl)c(Cl)c2)cc1OC (stereo not given) | 52.3 | inactive | 59.5 | inactive |  | 
15 | COc1cc(C2C3=C(CCC3=O)Nc3c2c(-c2c[nH]c4ccccc24)nn3-c2ccc(Cl)cc2)cc(OC)c1O (stereo not given) | 79.1 |  | 89.6 |  | 25.2 | 30.7
